Measurements as given in PMC8324497 (Cell Reports Medicine, 2021).
Where two headings read alike, the source gives them in different places.

Experiments:
ERK1 = ERK1 (Homo sapiens, UniProt P27361); test: ERK1/ERK2 HTRF enzymatic assay; assay type: biochemical
How it was run: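 Substrate-ATP mix added, then enzyme mix, and incubated 60 min at room temperature with shaking. Reaction mixture was then transferred into HTRF detection mix for 45 min at room temperature and read in HTRF mode. IC50 from a variable-slope sigmoidal fit.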

HT-29 = test: Cell proliferation assay; assay type: cell-based; settings: Homo sapiens, HT-29, 72 h
How it was run: (§1)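 Adherent solid-tumour cells were seeded at 5,000 cells/well and allowed to attach for 16–24 h at 37°C, 5% CO2. They were exposed to the test compound at 0.0005–10 μM (3-fold serial dilutions) for 72 h. Alamar Blue was added (1X final) for 1–3 h and fluorescence read at 540 nm excitation, 590 nm emission. IC50 came from a sigmoidal variable-slope fit.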

Colo 205 = test: Cell proliferation assay; assay type: cell-based; settings: Homo sapiens, COLO 205, 72 h
How it was run: as §1

NCI-H2122 = test: Cell proliferation assay; assay type: cell-based; settings: Homo sapiens, NCI-H2122, 72 h
LoVo = test: Cell proliferation assay; assay type: cell-based; settings: Homo sapiens, 72 h
Calu-6 = test: Cell proliferation assay; assay type: cell-based; settings: Homo sapiens, Calu-6, 72 h
NCI-H460 = test: Cell proliferation assay; assay type: cell-based; settings: Homo sapiens, NCI-H460, 72 h
CFPAC-1 = test: Cell proliferation assay; assay type: cell-based; settings: Homo sapiens, CFPAC-1, 72 h
Hep G2 = test: Cell proliferation assay; assay type: cell-based; settings: Homo sapiens, HepG2, 72 h
A2780 = test: Cell proliferation assay; assay type: cell-based; settings: Homo sapiens, A2780, 72 h
How it was run: as §1

NCI-H1975 = test: Cell proliferation assay; assay type: cell-based; settings: Homo sapiens, NCI-H1975, 72 h
How it was run: as §1

BT-474 = test: Cell proliferation assay; assay type: cell-based; settings: Homo sapiens, BT-474, 72 h
How it was run: as §1

Daudi = test: Cell viability MTS assay; assay type: cell-based; settings: Homo sapiens, read-out: IC50 mean values
How it was run: (§2)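 Lymphoma suspension lines were grown in RPMI 1640 with 10–20% heat-inactivated FBS, 1% L-glutamine and penicillin-streptomycin at 37°C, 5% CO2. Cells were plated at 25,000/100 μL (96-well) or 250,000/mL (24-well) with DMSO 0.1% vehicle or rising compound concentrations for 24–72 h. MTS reagent was added at 1:5 and absorbance read at 490 nm. IC50 was taken from three independent experiments (mean ± SD).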

HBL-1 = test: Cell viability MTS assay; assay type: cell-based; settings: Homo sapiens, HBL1, read-out: IC50 mean values
How it was run: as §2

JVM-2 = test: Cell viability MTS assay; assay type: cell-based; settings: Homo sapiens, JVM-2, read-out: IC50 mean values
How it was run: as §2

OCI-Ly3 = test: Cell viability MTS assay; assay type: cell-based; settings: Homo sapiens, OCI-Ly3, read-out: IC50 mean values
How it was run: as §2

BJAB = test: Cell viability MTS assay; assay type: cell-based; settings: Homo sapiens, read-out: IC50 mean values
How it was run: as §2

Raji = test: Cell viability MTS assay; assay type: cell-based; settings: Homo sapiens, read-out: IC50 mean values
How it was run: as §2

SU-DHL-8 = test: Cell viability MTS assay; assay type: cell-based; settings: Homo sapiens, SU-DHL-8, read-out: IC50 mean values
How it was run: as §2

SU-DHL-1 = test: Cell viability MTS assay; assay type: cell-based; settings: Homo sapiens, SU-DHL-1, read-out: IC50 mean values
How it was run: as §2

U-2932 = test: Cell viability MTS assay; assay type: cell-based; settings: Homo sapiens, U2932, read-out: IC50 mean values
How it was run: as §2

Ramos = test: Cell viability MTS assay; assay type: cell-based; settings: Homo sapiens, read-out: IC50 mean values
How it was run: as §2

SU-DHL-10 = test: Cell viability MTS assay; assay type: cell-based; settings: Homo sapiens, SU-DHL10, read-out: IC50 mean values
How it was run: as §2

Ri-1 = test: Cell viability MTS assay; assay type: cell-based; settings: Homo sapiens, Ri-1, read-out: IC50 mean values
How it was run: as §2

JeKo-1 = test: Cell viability MTS assay; assay type: cell-based; settings: Homo sapiens, JeKo-1, read-out: IC50 mean values
How it was run: as §2

SU-DHL-6 = test: Cell viability MTS assay; assay type: cell-based; settings: Homo sapiens, SU-DHL-6, read-out: IC50 mean values
How it was run: as §2

OCI-Ly19 = test: Cell viability MTS assay; assay type: cell-based; settings: Homo sapiens, OCI-LY19, read-out: IC50 mean values
How it was run: as §2

MINO = test: Cell viability MTS assay; assay type: cell-based; settings: Homo sapiens, read-out: IC50 mean values
How it was run: as §2

[1] = test system: panel of 23 solid tumor cell lines; test: Antiproliferative activity in a panel of 23 solid tumor cell lines; assay type: cell-based; settings: Homo sapiens
How it was run: as §1

[2] = test system: MSK1 and RSK1 phosphorylation in JeKo-1 and A375 cell lines; test: Time-dependent western blot of ERK1/2 targets; assay type: cell-based, human
How it was run: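 JeKo-1 and A375 cells were treated with compound over a time course and lysed in Cell Signaling lysis buffer. Samples of 30 μg protein were denatured at 95°C for 5 min in Laemmli buffer with DTT and run on 4–15% or 4–12% gels. After transfer to PVDF or nitrocellulose, blots took primary antibody overnight in 5% BSA/PBS and IRDye or HRP secondary for 1 h at room temperature. Phospho-MSK1 and phospho-RSK1 were imaged.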

[3] = test system: HCT116, Panc-1, MIA PaCa-2 and SK-N-AS xenografts; test: Human tumor xenograft mouse models; assay type: in vivo; settings: all four models
How it was run: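 Female athymic nude or NSG mice, randomised at 10 per group, received subcutaneous cell-line implants. At about 100 mm3, animals were dosed orally with vehicle or compound at set doses and schedules (QD or BID); salt forms were used, free base for HCT116. Tumour volume, (L×W×H)/2, and body weight were measured twice weekly. Data are mean ± SEM, n > 8 per group.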

[4] = test system: advanced solid tumors harboring BRAF and KRAS, HRAS, and NRAS mutations; settings: phase I, early results, cited from earlier work

Chain of ERK1 (P27361 whole entry): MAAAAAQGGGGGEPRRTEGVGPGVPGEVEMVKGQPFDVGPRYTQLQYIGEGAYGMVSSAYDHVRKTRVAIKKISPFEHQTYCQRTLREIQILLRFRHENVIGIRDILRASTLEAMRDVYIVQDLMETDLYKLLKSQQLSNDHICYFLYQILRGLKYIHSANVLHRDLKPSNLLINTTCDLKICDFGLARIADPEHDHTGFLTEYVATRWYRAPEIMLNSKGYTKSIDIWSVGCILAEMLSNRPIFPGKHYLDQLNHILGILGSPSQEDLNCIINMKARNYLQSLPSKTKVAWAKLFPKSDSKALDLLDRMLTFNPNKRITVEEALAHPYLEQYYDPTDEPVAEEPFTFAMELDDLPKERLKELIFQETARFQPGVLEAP

Work on `Cc1cnc(NC2CCOCC2)nc1-n1cnc(C(=O)NC(CN)c2cc(F)cc(Cl)c2)c1` (stereo not drawn) [ASN007, N-(2-amino-1-(3-chloro-5-fluorophenyl)ethyl)-1-(5-methyl-2-((tetrahydro-2H-pyran-4-yl)amino)pyrimidin-4-yl)-1H-imidazole-4-carboxamide] yielded an IC50 (ERK1) of 2 nM, an IC50 (HT-29) of 20 nM and an IC50 (Colo 205) of 21 nM. It also gave an IC50 (NCI-H2122) of 15 nM, an IC50 (LoVo) of 5 nM and an IC50 (Calu-6) of 7 nM. For the same compound, the IC50 (NCI-H460) was 296 nM, the IC50 (CFPAC-1) was 576 nM and the IC50 (Hep G2) was 58 nM. For the same compound, the IC50 (A2780) was 8 nM, the IC50 (NCI-H1975) was greater than 10000 nM and the IC50 (BT-474) was greater than 10000 nM. The IC50 (Daudi) was greater than 10000 nM, the IC50 (HBL-1) was 7400 nM and the IC50 (JVM-2) was 5700 nM. For the same compound, the IC50 (OCI-Ly3) was 5500 nM, the IC50 (BJAB) was 4300 nM and the IC50 (Raji) was 3100 nM. It also gave an IC50 (SU-DHL-8) of 2400 nM, an IC50 (SU-DHL-1) of 2300 nM and an IC50 (U-2932) of 2300 nM. The IC50 (Ramos) was 1800 nM, the IC50 (SU-DHL-10) was 1700 nM and the IC50 (Ri-1) was 1600 nM. It also gave an IC50 (JeKo-1) of 1400 nM, an IC50 (SU-DHL-6) of 1200 nM and an IC50 (OCI-Ly19) of 400 nM. For the same compound, the IC50 (MINO) was 200 nM, the IC50 ([1]; read-out: IC50 range) was 13 to 100 nM and the IC50 ([1]; read-out: IC50 values) was greater than 10000 nM. For the same compound, the IC50 ([1]; read-out: median IC50) was 37 nM, the “duration of inhibition of ERK1/2 targets MSK1 and RSK1” value [2] was “at least 72 h” and the body weight [3] was “without body weight loss”. For the same compound, the antitumor efficacy ([3]; oral, besylate or mandelate salt, freebase for HCT116) was “strong antitumor efficacy”, the “duration of clinical activity” value ([4]; lasting up) was greater than 12 months and the tolerability [4] was “well tolerated”.
